Experimental findings from ChEMBL document CHEMBL3352270, “Antimalarial activity of abietane ferruginol analogues possessing a phthalimide group” (Bioorg Med Chem Lett, 2014) are described below.

Values after ≈ are worked out from the molar mass of the structure shown.

In data set [1] the test system is Plasmodium falciparum. The data set can be described thus: microbe, parasite or virus in culture. The data set is classed as functional, organism-based. Conditions: 3D7, 72 h.
A short description of data set [2]: Selectivity index, ratio of cytotoxic EC50 against human cells to EC50 for Plasmodium falciparum 3D7. Conditions: human cells (cell line not named).
A further data set has as its system HepG2. The data set can be described thus: Cytotoxicity against human HepG2 cells. Type of data set: functional, cell-based.
In the next data set the test system is Raji. The data set can be described thus: Cytotoxicity against human Raji cells. Type of data set: functional, cell-based.
A further data set deals with BJ. The data set can be described thus: Cytotoxicity against human BJ cells. Type of data set: ADME, cell-based.
The next data set relates to HEK293. The data set is described as follows: Cytotoxicity against HEK293 cells. Type of data set: functional, cell-based. Conditions: Homo sapiens.
Data set [3] deals with Plasmodium falciparum. The data set is described as follows: microbe, parasite or virus in culture. The data set is classed as functional, organism-based. Conditions: K1, 72 h.
Data set [4] can be described thus: Selectivity index, ratio of cytotoxic EC50 against human cells to EC50 for Plasmodium falciparum K1. Conditions: human cells (cell line not named).
For data set [5], the system named is Plasmodium falciparum. The data set can be described thus: Antimalarial activity against Plasmodium falciparum K1. Type of data set: functional, organism-based. In outline:
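Chloroquine-resistant K1 strain of P. falciparum; […].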

In data set [6] the test system is Plasmodium falciparum. The data set can be described thus: Antimalarial activity against Plasmodium falciparum D10. Type of data set: functional.
Data set [7] in a line: Selectivity index, ratio of cytotoxicity against CHO cells to IC50 for Plasmodium falciparum K1. Type of data set: toxicity, cell-based. Conditions: hamster, read-out: Selectivity Index.
A short description of data set [8]: Selectivity index, ratio of cytotoxicity against CHO cells to IC50 for Plasmodium falciparum D10. Type of data set: toxicity, cell-based. Conditions: hamster, read-out: Selectivity Index.
The nature of data set [9]: Selectivity index, ratio of cytotoxicity against human HepG2 cells to IC50 for Plasmodium falciparum K1. The data set is classed as toxicity, cell-based. Conditions: read-out: Selectivity Index.
A short description of data set [10]: Selectivity index, ratio of cytotoxicity against human HepG2 cells to IC50 for Plasmodium falciparum D10. Type of data set: toxicity, cell-based. Conditions: read-out: Selectivity Index.
In data set [11] the test system is Plasmodium falciparum. The data set is described as follows: Antimalarial activity against Plasmodium falciparum D6. Type of data set: functional, organism-based.
The test system of data set [12] is Plasmodium falciparum. The data set can be described thus: Antimalarial activity against chloroquine-sensitive Plasmodium falciparum D6. The data set is classed as functional, organism-based.
For data set [13], the system named is Plasmodium falciparum. The data set can be described thus: Antimalarial activity against chloroquine-resistant Plasmodium falciparum W2. Type of data set: functional, organism-based.
Data set [14] has as its system Plasmodium falciparum. The data set is described as follows: Antimalarial activity against chloroquine-resistant Plasmodium falciparum K1. Type of data set: functional, organism-based.
Data set [15] can be described thus: Selectivity index, ratio of cytotoxicity against rat L6 cells to IC50 for Plasmodium falciparum K1. Type of data set: toxicity, cell-based. Conditions: read-out: Selectivity Index.

As for `CC(C)c1ccc2c(c1)CC[C@H]1[C@](C)(CN3C(=O)c4ccccc4C3=O)CCC[C@]21C`, the EC50 (in general, the concentration giving half of the maximal effect) in the data set on Plasmodium falciparum [1] is 1.36 µM; in the data set with HepG2, greater than 25 µM; with Raji, greater than 25 µM; in the data set with BJ it was greater than 25 µM; in the data set on HEK293, greater than 25 µM; in the data set with Plasmodium falciparum [3], 15 µM. Also, in data set [2], the selectivity ratio is greater than 18.4.
Turning to `CC(=O)c1cc2c(cc1C(C)C)CC[C@H]1[C@](C)(CN3C(=O)c4ccccc4C3=O)CCC[C@]21C`, the EC50 with Plasmodium falciparum [1] was 0.086 µM; in the data set on HepG2 it was greater than 25 µM; in the data set with Raji it was greater than 25 µM; in the data set on BJ, greater than 25 µM; with HEK293 it was greater than 25 µM; in the data set with Plasmodium falciparum [3], 0.201 µM. Moreover, the selectivity ratio in [2] was greater than 290; in data set [4], greater than 124.
Regarding `CC(=O)Oc1cc2c(cc1C(C)C)CC[C@H]1[C@](C)(CN3C(=O)c4ccccc4C3=O)CCC[C@]21C`, the EC50 in the data set on Plasmodium falciparum [1] was 2.09 µM; in the data set with HepG2, greater than 25 µM; with Raji, greater than 25 µM; in the data set on BJ, greater than 25 µM; in the data set with HEK293, greater than 25 µM; in the data set with Plasmodium falciparum [3] it was 15 µM. In data set [2], the selectivity ratio is greater than 12.
In the case of `CC(C)c1cc2c(cc1O)[C@@]1(C)CCC[C@@](C)(CN3C(=O)c4ccccc4C3=O)[C@@H]1CC2`, the EC50 with Plasmodium falciparum [1] is 15 µM; with HepG2, greater than 25 µM; with Raji, greater than 25 µM; with BJ, greater than 25 µM; with HEK293 it was greater than 25 µM; with Plasmodium falciparum [3], 4 µM. Further, in [4], the selectivity ratio is greater than 6.3.
Turning to `CC(C)c1cc2c(cc1O)[C@@]1(C)CCC[C@@](C)(CN)[C@@H]1CC2`, the EC50 in the data set on Plasmodium falciparum [1] was 6.67 µM; in the data set with HepG2, greater than 25 µM; in the data set on Raji, greater than 25 µM; in the data set on BJ, 17.4 µM; in the data set on HEK293 it was greater than 25 µM; in the data set with Plasmodium falciparum [3], 15 µM. In addition, the selectivity ratio in data set [2] is 2.6.
`CC(C)c1cc2c(cc1O)[C@@]1(C)CCC[C@@](C)(CN3C(=O)c4c(Cl)c(Cl)c(Cl)c(Cl)c4C3=O)[C@@H]1CC2`: the EC50 in the data set with Plasmodium falciparum [1] was 15 µM; in the data set on HepG2, greater than 25 µM; in the data set on Raji, greater than 25 µM; with BJ, greater than 25 µM; in the data set on HEK293, greater than 25 µM; in the data set with Plasmodium falciparum [3] it was 15 µM.
With `CC(=O)Oc1cc2c(cc1C(C)C)CC[C@H]1[C@](C)(CN3C(=O)c4c(Cl)c(Cl)c(Cl)c(Cl)c4C3=O)CCC[C@]21C`, the EC50 in the data set with Plasmodium falciparum [1] was 15 µM; in the data set with HepG2, greater than 25 µM; with Raji, greater than 25 µM; in the data set with BJ, greater than 25 µM; in the data set with HEK293, greater than 25 µM; in the data set with Plasmodium falciparum [3], 15 µM.
In the case of `CC(=O)Oc1cc2c(cc1C(C)C)C(=O)C[C@H]1[C@](C)(CN3C(=O)c4c(Cl)c(Cl)c(Cl)c(Cl)c4C3=O)CCC[C@]21C`, the EC50 in the data set on Plasmodium falciparum [1] was 15 µM; in the data set on HepG2, greater than 25 µM; in the data set with Raji, greater than 25 µM; in the data set with BJ, greater than 25 µM; in the data set on HEK293 it was greater than 25 µM; in the data set on Plasmodium falciparum [3], 15 µM.
On to `CC(=O)Oc1cc2c(cc1C(C)C)/C(=N/NS(=O)(=O)c1ccc(C)cc1)C[C@H]1[C@](C)(CN3C(=O)c4c(Cl)c(Cl)c(Cl)c(Cl)c4C3=O)CCC[C@]21C`, for which the EC50 was 15 µM in the data set with Plasmodium falciparum [1]; greater than 25 µM in the data set on HepG2; greater than 25 µM with Raji; greater than 25 µM with BJ; greater than 25 µM in the data set with HEK293; 15 µM in the data set with Plasmodium falciparum [3].
`CC(C)c1cc2c(cc1O)[C@@]1(C)CCC[C@@](C)(C=O)[C@@H]1CC2` [18-OXOFERRUGINOL]: the EC50 in the data set with Plasmodium falciparum [1] was 15 µM; in the data set on HepG2, greater than 25 µM; in the data set with Raji it was greater than 25 µM; in the data set on BJ, greater than 25 µM; with HEK293, greater than 25 µM; in the data set on Plasmodium falciparum [3], 15 µM.
Turning to `CCN(CC)CCCC(C)Nc1ccnc2cc(Cl)ccc12` (stereo not given) [CHLOROQUINE], the concentration giving a half-maximal response (EC50) in the data set on Plasmodium falciparum [1] was 0.023 µM; in the data set with HepG2, greater than 25 µM; with Raji, greater than 25 µM; in the data set with BJ, greater than 25 µM; with HEK293, greater than 25 µM; in the data set with Plasmodium falciparum [3] it was 0.69 µM.
As to `CC(C)c1cc2c(cc1O)[C@@]1(C)CCCC(C)(C)[C@@H]1CC2` [FERRUGINOL], the IC50 (usually the concentration at which inhibition is half-maximal) is less than 1 µg/mL with Plasmodium falciparum [5]; less than 1 µg/mL with Plasmodium falciparum [6]; 1.95 µg/mL (≈ 6.81 µM) in the data set on Plasmodium falciparum [11]; 4.2 µg/mL (≈ 14.7 µM) in the data set with Plasmodium falciparum [12]; 3.5 µg/mL (≈ 12.2 µM) in the data set with Plasmodium falciparum [13]; 0.9 µM with Plasmodium falciparum [14]. Further, the selectivity ratio in data set [7] is greater than 65; in [8] it was greater than 65; in data set [9], greater than 65; in [10], greater than 65; in data set [15], 15.6; in data set [2], 4.6. Further, the selectivity ratio in data set [4] amounted to 8.6. In addition, the EC50 is 2.47 µM in the data set with Plasmodium falciparum [1]; greater than 25 µM in the data set on HepG2; 11.5 µM with Raji; 19.6 µM in the data set on BJ; greater than 25 µM in the data set with HEK293; 1.33 µM with Plasmodium falciparum [3].
As for `CC(C)=CCC[C@]1(C)C=Cc2c(O)c3c(c(CC=C(C)C)c2O1)O[C@]12C(=C[C@@H]4C[C@H]1C(C)(C)O[C@@]2(C/C=C(/C)C(=O)O)C4=O)C3=O` [GAMBOGIC ACID], the EC50 in the data set on HepG2 was less than 2 µM; in the data set on Raji, 0.24 µM; in the data set on BJ it was 0.21 µM; with HEK293 it was 0.21 µM.
